For data set [1], the target named is Mitogen-activated protein kinase 14 (Homo sapiens, UniProt Q16539). The data set can be described thus: Inhibition of p38a in human HeLa cells lysate at 50 uM pre incubated for 15 mins followed by ATP acyl phosphate probe addition and measured after 10 mins by LC-MS/MS analysis relative to control. The data set is classed as subcellular. Conditions: time 25.0 min.

The target in data set [2] is Ribosomal protein S6 kinase alpha-3 (Homo sapiens, UniProt P51812). The data set is described as follows: Inhibition of RSK2 domain 1 in human HeLa cells lysate at 50 uM pre incubated for 15 mins followed by ADP acyl phosphate probe addition and measured after 10 mins by LC-MS/MS analysis relative to control. Type of data set: subcellular. Particulars: time 25.0 min.
Sequence of Ribosomal protein S6 kinase alpha-3 (P51812 whole entry, the tested form may be a part): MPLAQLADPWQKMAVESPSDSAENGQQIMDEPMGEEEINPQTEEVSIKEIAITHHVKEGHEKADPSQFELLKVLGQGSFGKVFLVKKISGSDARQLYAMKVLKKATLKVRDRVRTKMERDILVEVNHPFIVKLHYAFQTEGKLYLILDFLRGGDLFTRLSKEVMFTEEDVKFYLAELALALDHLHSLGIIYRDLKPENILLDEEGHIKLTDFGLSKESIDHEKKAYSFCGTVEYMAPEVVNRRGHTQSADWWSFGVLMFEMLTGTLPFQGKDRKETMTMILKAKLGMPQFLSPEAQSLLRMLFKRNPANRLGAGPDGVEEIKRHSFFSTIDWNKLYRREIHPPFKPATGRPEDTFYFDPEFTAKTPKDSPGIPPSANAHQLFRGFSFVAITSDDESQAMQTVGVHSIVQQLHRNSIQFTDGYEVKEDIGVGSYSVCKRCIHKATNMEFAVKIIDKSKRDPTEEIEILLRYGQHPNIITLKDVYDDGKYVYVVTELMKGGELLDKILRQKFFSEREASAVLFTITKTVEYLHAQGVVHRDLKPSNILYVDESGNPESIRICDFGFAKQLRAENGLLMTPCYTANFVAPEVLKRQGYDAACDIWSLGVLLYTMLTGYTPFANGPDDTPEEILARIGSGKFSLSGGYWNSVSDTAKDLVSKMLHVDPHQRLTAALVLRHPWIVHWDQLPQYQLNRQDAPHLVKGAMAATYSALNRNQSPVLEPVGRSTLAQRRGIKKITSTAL

Data set [3] addresses T1, Serine/threonine-protein kinase TAO2 (Homo sapiens) (UniProt Q9UL54).
T1 sequence (whole entry): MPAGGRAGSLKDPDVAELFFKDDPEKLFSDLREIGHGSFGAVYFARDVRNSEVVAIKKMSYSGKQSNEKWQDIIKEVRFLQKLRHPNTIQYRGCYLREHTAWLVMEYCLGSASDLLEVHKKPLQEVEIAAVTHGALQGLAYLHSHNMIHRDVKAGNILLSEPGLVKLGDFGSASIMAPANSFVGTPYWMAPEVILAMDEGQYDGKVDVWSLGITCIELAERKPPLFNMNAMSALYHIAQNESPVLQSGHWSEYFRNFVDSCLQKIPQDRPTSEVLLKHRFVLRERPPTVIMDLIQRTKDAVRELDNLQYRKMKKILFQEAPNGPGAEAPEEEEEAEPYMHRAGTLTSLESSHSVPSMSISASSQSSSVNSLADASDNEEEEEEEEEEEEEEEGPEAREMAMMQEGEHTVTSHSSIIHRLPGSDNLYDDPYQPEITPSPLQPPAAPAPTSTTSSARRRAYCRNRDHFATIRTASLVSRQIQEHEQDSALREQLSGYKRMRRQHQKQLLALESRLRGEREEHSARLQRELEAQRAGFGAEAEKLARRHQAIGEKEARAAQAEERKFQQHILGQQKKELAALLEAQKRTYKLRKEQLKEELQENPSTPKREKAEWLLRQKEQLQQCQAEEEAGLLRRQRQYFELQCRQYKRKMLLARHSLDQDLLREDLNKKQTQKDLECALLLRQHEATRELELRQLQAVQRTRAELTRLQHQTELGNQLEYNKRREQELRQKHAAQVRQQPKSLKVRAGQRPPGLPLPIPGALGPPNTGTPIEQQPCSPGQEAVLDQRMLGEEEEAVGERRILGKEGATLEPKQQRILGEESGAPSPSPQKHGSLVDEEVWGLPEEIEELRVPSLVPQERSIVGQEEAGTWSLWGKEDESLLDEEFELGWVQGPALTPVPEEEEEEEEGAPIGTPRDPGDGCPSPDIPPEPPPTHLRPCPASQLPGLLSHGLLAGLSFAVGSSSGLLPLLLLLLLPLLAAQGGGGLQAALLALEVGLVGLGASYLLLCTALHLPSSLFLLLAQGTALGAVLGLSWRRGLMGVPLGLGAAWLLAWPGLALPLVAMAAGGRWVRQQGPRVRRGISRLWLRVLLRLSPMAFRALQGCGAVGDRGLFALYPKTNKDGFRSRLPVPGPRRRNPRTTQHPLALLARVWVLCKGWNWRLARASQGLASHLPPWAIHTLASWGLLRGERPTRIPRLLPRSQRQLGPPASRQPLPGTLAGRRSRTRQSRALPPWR
The data set can be described thus: Inhibition of TAO2 in human HeLa cells lysate at 2 uM pre incubated for 15 mins followed by ATP acyl phosphate probe addition and measured after 10 mins by LC-MS/MS analysis relative to control. The data set is classed as subcellular. Particulars: time 25.0 min.

A short description of data set [4]: Inhibition of SRPK1/2 in human HeLa cells lysate pre incubated for 15 mins followed by ADP acyl phosphate probe addition and measured after 10 mins by LC-MS/MS analysis. The data set is classed as subcellular.
A short description of data set [5]: Inhibition of PRKX/PRKY in human HeLa cells lysate at 2 uM pre incubated for 15 mins followed by ADP acyl phosphate probe addition and measured after 10 mins by LC-MS/MS analysis relative to control. Conditions: 25 min, condition cancer.
The target in data set [6] is Cyclin-dependent kinase 2 (Homo sapiens, UniProt P24941). The data set can be described thus: Inhibition of CDK2 K2 site in human HeLa cells lysate at 2 uM pre incubated for 15 mins followed by ADP acyl phosphate probe addition and measured after 10 mins by LC-MS/MS analysis relative to control. Particulars: time 25.0 min. The data set is classed as subcellular. The method in brief: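 KiNativ profiling in HeLa lysate (5 mg/mL total protein). Lysate incubated 15 min with inhibitor at 50, 10, 2, 0.8 or 0 μM. ATP or ADP acylphosphate probe then added (5 μM final) and reacted 10 min. Reaction stopped with urea and analysed by targeted MS, using up to four fragment ions per kinase peptide-probe conjugate. % inhibition taken against untreated lysate. Run in duplicate.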

Data set [7] is described as follows: Toxicity in C57Bl/6 mouse assessed as effect on globulin level at 50 mg/kg, ip for 14 days (reference value: 2.3 g/dl). Particulars: in vivo, 336 h, time 14 day. Type of data set: organism-based.
In a further data set the target is RPS6KA1/RPS6KA2/RPS6KA3 (Homo sapiens, UniProt P51812+Q15349+Q15418). The data set can be described thus: Inhibition of RSK1/RSK2/RSK3 domain 1 in human HeLa cells lysate pre incubated for 15 mins followed by ADP acyl phosphate probe addition and measured after 10 mins by LC-MS/MS analysis. The data set is classed as subcellular.
Data set [8] addresses T2, Serine/threonine-protein kinase A-Raf (Homo sapiens) (UniProt P10398).
T2 sequence (whole entry): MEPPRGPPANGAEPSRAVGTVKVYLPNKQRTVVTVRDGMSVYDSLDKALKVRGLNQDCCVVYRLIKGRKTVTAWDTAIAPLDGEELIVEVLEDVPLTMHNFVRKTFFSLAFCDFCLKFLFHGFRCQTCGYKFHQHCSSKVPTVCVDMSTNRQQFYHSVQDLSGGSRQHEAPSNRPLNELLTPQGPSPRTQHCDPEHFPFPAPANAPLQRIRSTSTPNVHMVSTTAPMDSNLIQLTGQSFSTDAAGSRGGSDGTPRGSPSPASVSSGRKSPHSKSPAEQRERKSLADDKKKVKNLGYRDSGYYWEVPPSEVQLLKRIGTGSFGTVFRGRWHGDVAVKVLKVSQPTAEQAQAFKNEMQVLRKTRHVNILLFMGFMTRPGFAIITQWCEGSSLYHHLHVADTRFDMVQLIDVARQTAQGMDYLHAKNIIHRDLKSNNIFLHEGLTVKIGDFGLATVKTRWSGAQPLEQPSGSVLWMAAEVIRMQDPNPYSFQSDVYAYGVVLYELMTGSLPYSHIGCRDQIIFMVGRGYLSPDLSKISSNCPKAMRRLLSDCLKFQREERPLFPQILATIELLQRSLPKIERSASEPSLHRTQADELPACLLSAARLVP
The data set can be described thus: Inhibition of ARAF in human HeLa cells lysate at 50 uM pre incubated for 15 mins followed by ATP acyl phosphate probe addition and measured after 10 mins by LC-MS/MS analysis relative to control. The data set is classed as subcellular. Particulars: time 25.0 min. The method in brief:
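KiNativ-type profiling in HeLa lysate (5 mg/mL total protein). Lysate preincubated 15 min with inhibitor at 50, 10, 2, 0.8 or 0 μM, then ATP or ADP acylphosphate probe added (5 μM final) for 10 min. Reaction stopped with urea and analysed by targeted MS, using up to four fragment ions per kinase peptide-probe conjugate. % inhibition calculated against untreated lysate. Duplicate reactions.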

Sequence of Mitogen-activated protein kinase 14 (Q16539 whole entry): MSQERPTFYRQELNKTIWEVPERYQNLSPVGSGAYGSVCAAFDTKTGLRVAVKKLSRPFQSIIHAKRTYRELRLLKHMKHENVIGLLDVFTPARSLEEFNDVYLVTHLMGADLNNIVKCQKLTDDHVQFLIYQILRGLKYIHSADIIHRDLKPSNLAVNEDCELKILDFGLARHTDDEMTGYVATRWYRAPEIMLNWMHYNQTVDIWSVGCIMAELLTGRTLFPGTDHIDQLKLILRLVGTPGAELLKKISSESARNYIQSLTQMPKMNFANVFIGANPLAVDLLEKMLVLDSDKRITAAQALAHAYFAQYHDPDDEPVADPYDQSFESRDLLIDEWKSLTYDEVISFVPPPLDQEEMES

Turning to `CCOc1cc(N2CCC(O)CC2)ccc1Nc1ncc2c(n1)N(C)c1ccccc1C(=O)N2C`, the inhibition in [1] is 31.4%; in data set [2], -4.3%; in data set [3], -8.5%; in data set [6] it was 9.8%; in [8] it was 4.3%. Further, the IC50 (in data set [4]; at RPS6KA1/RPS6KA2/RPS6KA3) was greater than 50 µM throughout. The inhibition at 2 µM in [5] is 25.5%. Further, in data set [7], the Activity came out at 2.5 g/dL.

(Values after ChEMBL document CHEMBL5661979, “Pharmacological inhibition of BMK1 suppresses tumor growth through promyelocytic leukemia protein” (Cancer Cell, 2010).)
